Measurements collected from several papers.
Lines come from different studies, so protocols differ.
Cell line: HepG2
Read-out: cell growth or viability

SMILES | method | time | IC50
CSc1ccccc1-c1cc(C(N)=O)c2[nH]c3c(c2c1)CC(N)CC3 (stereo not drawn) |  |  | 2.46 µM
c1ccc(Cn2nc(-c3ncc(-c4ccccc4)s3)c3ccccc32)cc1 |  | 48 h | 27.7 µM
C#Cc1cccc(Nc2ncnc3cc(OCCOC)c(OCCOC)cc23)c1 | LDH | 48 h | 2.07 µM
COc1cc([C@@H]2c3cc4c(cc3[C@@H](O[C@@H]3O[C@@H]5CO[C@@H](C)O[C@H]5[C@H](O)[C@H]3O)[C@H]3COC(=O)[C@H]23)OCO4)cc(OC)c1O | MTT |  | 44.5 µM
C#CCNC(=O)c1c(-c2ccc(OC)cc2)oc2ccc(O)c(CN3CCCCC3)c12 | resazurin | 18 h | 53.2 µM
COc1ccc2c(-c3ncc(-c4ccccc4)o3)nn(Cc3ccccc3)c2c1 |  | 48 h | 89.7 µM
CC(=O)OC[C@H]1O[C@@H](n2cc(Cn3c(C(C)=O)nc4ccccc43)nn2)[C@H](OC(C)=O)[C@@H](OC(C)=O)[C@H]1OC(C)=O | LDH | 48 h | 3.27 µM
Clc1ccc(Cn2nc(-c3ncc(-c4ccccc4)s3)c3ccccc32)c(Cl)c1 |  | 48 h | 129 µM
COc1ccc(N(Cc2csc(-c3ccc(C)cc3)n2)C(=O)CCCCCC(=O)NO)cc1 | MTT | 72 h | 0.19 µM
O=C1CS/C(=N\c2ccccc2O)N1c1nnc(-c2ccc(C(F)(F)F)cc2/N=C2\SCC(=O)N2c2ccccc2O)s1 | MTT |  | 31.1 µM
Cc1noc(-c2nn(Cc3ccc(Cl)cc3Cl)c3ccccc23)n1 |  | 48 h | 51.4 µM
NC(=O)c1cnc(NCCc2ccc(O)c(Cl)c2)nc1NCc1ccccc1 | CCK-8 | 48 h | 1.37 µM
O=C1CS/C(=N\c2cc(C(F)(F)F)ccc2-c2nnc(N3C(=O)CS/C3=N\c3ccc(-c4ccccc4)cc3)s2)N1c1ccc(-c2ccccc2)cc1 | MTT |  | 87.7 µM
CCCNC(=S)N/N=C/c1cccc2cc3ccccc3nc12 | MTT | 48 h | > 50 µM
CCOc1ccc(Nc2c3c(nc4ccccc24)CCC3)cc1 | resazurin | 72 h | 11.3 µM
COc1cccc2c1C(=O)c1c(O)c3c(c(O)c1C2=O)C[C@@](O)(C(=O)CO)C[C@@H]3O[C@H]1C[C@H](N)[C@H](O)[C@H](C)O1 | LDH | 48 h | 3.81 µM
O=C1CS/C(=N\c2cc(C(F)(F)F)ccc2-c2nnc(N3C(=O)CS/C3=N\c3ccc(F)cc3)s2)N1c1ccc(F)cc1 | MTT |  | 24.1 µM
CC(=O)O[C@@H]1[C@@H](OC(C)=O)[C@H](OC(C)=O)CO[C@H]1n1cc(Cn2c(C(C)=O)nc3ccccc32)nn1 | LDH | 48 h | 1.65 µM
N=C(CC(O)c1cc2c(F)cc(F)cc2c2cc(C(F)(F)F)ccc12)Nc1ccc(F)c(F)c1 (stereo not drawn) | neutral red | 24 h | 7.8 µM
CC(=O)O[C@@H]1[C@@H](OC(C)=O)[C@H](OC(C)=O)CO[C@H]1n1cc(Cn2c(C(=O)/C=C/c3ccc(F)cc3)nc3ccccc32)nn1 | LDH | 48 h | 1.67 µM
FC(F)(F)CN1CC(n2cc(Oc3ccn4nc(Cl)cc4n3)cn2)C1 |  |  | > 512 µM

SMILES | method | time | IC50
CSc1ccccc1-c1ccc(C(N)=O)c2[nH]c3c(c12)CC(N)CC3 (stereo not drawn) |  |  | 0.15 µM
COc1ccc(N(Cc2nc(-c3ccc(F)cc3)cs2)C(=O)CCCCCC(=O)NO)cc1 | MTT | 72 h | 0.97 µM
COc1ccc(C[C@H](N)C(=O)N[C@H]2[C@@H](O)[C@H](n3cnc4c(N(C)C)ncnc43)O[C@@H]2CO)cc1 | resazurin | 72 h | 1.25 µM
FC(F)(F)c1ccc(-c2noc(-c3nn(Cc4ccc(Cl)cc4Cl)c4ccccc34)n2)cc1 |  | 48 h | 251 µM
CC(C)CNC(=S)N/N=C/c1cccc2cc3ccccc3nc12 | MTT | 48 h | > 50 µM
C/C(=C\C(=O)N[C@H](C(=O)N1CCC[C@H]1C(=O)N(c1ccccc1)c1ccc(I)cc1)C(C)(C)C)c1ccc(OP(=O)(O)O)cc1 | CCK-8 |  | 6.09 µM
O=C1CS/C(=N\c2cc(C(F)(F)F)ccc2-c2nnc(N3C(=O)CS/C3=N\c3cc(O)cc(Br)c3)s2)N1c1cc(O)cc(Br)c1 | MTT |  | 70.4 µM
COc1ccc2c(-c3nc(-c4ccccc4)no3)nn(Cc3ccncc3)c2c1 |  | 48 h | 68.1 µM
O=C1CS/C(=N\c2cc(C(F)(F)F)ccc2-c2nnc(N3C(=O)CS/C3=N\c3ccc(F)c(O)c3)s2)N1c1ccc(F)c(O)c1 | MTT |  | 22.5 µM
C#CCn1c(C2CC(c3ccc(F)cc3)=NN2C(C)=O)nc2ccccc21 (stereo not drawn) | LDH | 48 h | 3.25 µM
C#CCOc1ccc2oc(-c3ccc(OC)cc3)c(C(=O)OCC)c2c1CN1CCCCC1 | resazurin |  | 34.5 µM
COc1cccc(N=C2SCC(=O)N2c2nnc(-c3ccc(C(F)(F)F)cc3N=C3SCC(=O)N3c3cccc(OC)c3)s2)c1 | MTT |  | 80.1 µM
O=[N+]([O-])c1ccc(NC(=S)N/N=C/c2cccc3cc4ccccc4nc23)cc1 | MTT | 48 h | > 50 µM
Nc1ncnc2c1ncn2CCN1C(=O)C(=O)c2cc(Cl)ccc21 | SRB |  | 5.62 µM
Clc1ccc(Cn2nc(-c3nc(-c4ccccc4)no3)c3ccccc32)c(Cl)c1 |  | 48 h | 59.9 µM
COc1cccc2c1C(=O)c1c(O)c3c(c(O)c1C2=O)C[C@@](O)(C(=O)CO)C[C@@H]3O[C@H]1C[C@H](N)[C@H](O)[C@H](C)O1 |  |  | 0.06 µM
Cc1c2c(nn1C)CSCc1cc(n(C)n1)CSc1cc(c3ccccc3c1)OCCCc1c(C(=O)O)n(C)c3c-2c(Cl)ccc13 | CCK-8 |  | 50 µM
Fc1ccc2c(-c3nnc(Cc4ccccc4)s3)nn(Cc3ccccc3)c2c1 |  | 48 h | 29.1 µM
COc1cc([C@@H]2c3cc4c(cc3[C@@H](O[C@@H]3O[C@@H]5CO[C@@H](C)O[C@H]5[C@H](O)[C@H]3O)[C@H]3COC(=O)[C@H]23)OCO4)cc(OC)c1O | MTT | 75 h | 45.9 µM
Fc1ccc(NC(=S)N/N=C/c2cccc3cc4ccccc4nc23)cc1 | MTT | 48 h | > 50 µM
COc1ccc(N=C2SCC(=O)N2c2nnc(-c3ccc(C(F)(F)F)cc3N=C3SCC(=O)N3c3ccc(OC)cc3)s2)cc1 | MTT |  | 70.1 µM
